ChEMBL document CHEMBL1828498, “Identification and characterization of a novel integrin-linked kinase inhibitor” (J Med Chem, 2011)
Activity calls are given as the source filed them. Unless noted, the rule behind the calls is not given here.

Columns and labels:
LNCaP = assay: Antiproliferative activity against human LNCAP cells assessed as suppression of cell viability by MTT assay; type: functional, cell-based
Outline: (§1)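 Cancer lines seeded 5000/well and nonmalignant PrEC/MEC 8000/well in 10% FBS, 24 h before treatment. Compound exposure 24 h in 5% FBS medium, 0.1% final DMSO. MTT (0.25 mg/mL) for 1 h at 37°C, dye solubilized in DMSO, absorbance read at 570 nm. Mean ± SD, n = 6.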

PC-3 [1] = assay: Antiproliferative activity against human PC3 cells assessed as suppression of cell viability by MTT assay; type: functional, cell-based; outline: as §1
MDA-MB-231 = assay: Antiproliferative activity against human MDA-MB-231 cells assessed as suppression of cell viability by MTT assay; type: functional, cell-based; outline: as §1
PrEC = assay: Antiproliferative activity against human PrEC cells at 1 to 5 uM by MTT assay; type: cell-based; outline: as §1
[2] = tested on: 3-phosphoinositide dependent protein kinase-2, PDK2; assay: Inhibition of PDK2 in human MDA-MB-231 cells assessed as Akt Ser-473 dephosphorylation by Western blot analysis; type: functional, cell-based
Outline: (§2)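 Cells exposed 24 h in 5% FBS medium, final DMSO 0.1%; lysed in 1% SDS/10 mM EDTA/50 mM Tris pH 8.1, equal protein on SDS-PAGE, nitrocellulose, primary antibody 1:1000 at 4°C for 2 h, HRP secondary 1:5000, ECL detection; blots representative of three independent experiments.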

[3] = target: Rapamycin-insensitive companion of mTOR (Homo sapiens) (UniProt Q6R327); assay: Inhibition of mTORC2 in human MDA-MB-231 cells assessed as PKCalpha phosphorylation by Western blot analysis; type: cell-based; outline: as §2
[4] = target: T1, Scaffold protein ILK (Homo sapiens) (UniProt Q13418); assay: (§3) Inhibition of human ILK activity assessed myelin basic protein phosphorylation by radiometric kinase assay in the presence of [gamma 32P]ATP
T1 sequence (whole entry): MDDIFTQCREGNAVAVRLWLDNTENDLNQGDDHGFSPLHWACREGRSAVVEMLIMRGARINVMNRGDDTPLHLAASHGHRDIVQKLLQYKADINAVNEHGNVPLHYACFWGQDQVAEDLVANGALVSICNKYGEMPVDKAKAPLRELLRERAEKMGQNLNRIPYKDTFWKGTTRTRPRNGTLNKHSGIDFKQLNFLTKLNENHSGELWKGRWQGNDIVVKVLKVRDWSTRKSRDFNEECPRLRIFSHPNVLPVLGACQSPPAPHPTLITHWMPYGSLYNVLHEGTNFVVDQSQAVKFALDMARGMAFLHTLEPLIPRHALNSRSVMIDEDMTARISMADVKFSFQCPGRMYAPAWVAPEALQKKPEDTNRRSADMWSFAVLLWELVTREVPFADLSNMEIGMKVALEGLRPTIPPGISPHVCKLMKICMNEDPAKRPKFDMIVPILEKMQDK
Outline: (§4)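 ILK immunoprecipitated from EGF-pretreated (100 ng/mL, 2 h) PC-3 lysates with protein A/G agarose; reaction in 25 μL with 5 μg MBP and 2.5 μCi [γ-32P]ATP, 30°C for 25 min; SDS-PAGE, autoradiography, densitometry versus DMSO control; mean ± SD, n = 3.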

Scaffold protein ILK = Scaffold protein ILK (Homo sapiens, UniProt Q13418); assay: as §3; outline: as §4
PC-3 [5] = assay: Reduction in YB-1 mRNA expression in human PC3 cells expressing constitutively active ILK after 24 hrs by RT-PCR analysis; type: functional, cell-based
Outline: (§5)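 PC-3, PC-3/CA-ILK, SKBR3 and SKBR3/CA-ILK cells treated 24 h in 5% FBS medium; total RNA from 1 × 10^6 cells by Trizol, 1 μg reverse-transcribed, then PCR with gene-specific primers and β-actin reference.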

SK-BR-3 [6] = assay: Reduction in HER2 concentration in human SKBR3 cells after 24 hrs by Western blot analysis; type: functional, cell-based
Outline: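 PC-3 versus stable PC-3/CA-ILK, or SKBR3 versus transient SKBR3/CA-ILK (electroporation, used 48 h after), treated 24 h in 5% FBS medium; immunoblotting with ECL; representative of three experiments.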

SK-BR-3 [7] = assay: Reduction in EGFR mRNA expression in human SKBR3 cells after 24 hrs by RT-PCR analysis; type: functional, cell-based; outline: as §5
SK-BR-3 [8] = assay: Reduction in EGFR mRNA expression in human SKBR3 cells expressing constitutively active ILK after 24 hrs by RT-PCR analysis; type: functional, cell-based; outline: as §5
[9] = target: Epidermal growth factor receptor (Homo sapiens) (UniProt P00533); assay: Inhibition of EGFR at 5 uM assessed as remaining activity
Outline: (§6)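 Panel of 20 recombinant kinases, profiled by a commercial vendor.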

[10] = target: RAC-alpha serine/threonine-protein kinase (Homo sapiens) (UniProt P31749); assay: Inhibition of Akt at 5 uM assessed as remaining activity; outline: as §6
Mus musculus = assay: Decrease in phosphorylation of YB-1 in human PC3 cells xenografted nude mouse tumor lysate at 25 mg/kg, po administered for 35 days by Western blot analysis; type: functional, organism-based; design: dose 25 mg/kg; conditions: Neoplasm, PC-3
Outline: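 Male NCr athymic nude mice, 5–7 weeks, with s.c. PC-3 xenografts (0.5 × 10^6 cells in 50% Matrigel), dosed by oral gavage once daily for 35 days. Vehicle 0.5% methylcellulose, 0.1% Tween 80 in water, 10 μL/g. Tumors snap-frozen at sacrifice; three tumors per group immunoblotted.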

[11] = target: T2, 3-phosphoinositide-dependent protein kinase 1 (Homo sapiens) (UniProt O15530); assay: Inhibition of PDK2 in human PC3 cells assessed as Akt Thr-308 dephosphorylation by Western blot analysis; type: functional, cell-based; conditions: PC-3; outline: as §2
T2 sequence (whole entry): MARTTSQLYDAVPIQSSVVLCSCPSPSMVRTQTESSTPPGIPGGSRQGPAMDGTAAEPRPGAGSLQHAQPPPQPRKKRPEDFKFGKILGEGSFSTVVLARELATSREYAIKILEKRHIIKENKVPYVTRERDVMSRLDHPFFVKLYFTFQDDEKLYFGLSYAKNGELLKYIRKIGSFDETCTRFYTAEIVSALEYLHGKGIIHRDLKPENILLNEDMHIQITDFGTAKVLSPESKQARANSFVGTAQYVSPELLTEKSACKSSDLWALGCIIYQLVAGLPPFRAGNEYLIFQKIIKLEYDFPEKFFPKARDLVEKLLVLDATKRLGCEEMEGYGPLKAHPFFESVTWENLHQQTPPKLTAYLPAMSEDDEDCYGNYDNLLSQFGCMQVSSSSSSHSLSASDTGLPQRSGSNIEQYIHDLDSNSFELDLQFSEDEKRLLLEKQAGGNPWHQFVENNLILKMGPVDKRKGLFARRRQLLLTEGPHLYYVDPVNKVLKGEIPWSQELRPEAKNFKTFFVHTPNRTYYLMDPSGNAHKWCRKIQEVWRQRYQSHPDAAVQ

PC-3 [12] = assay: Induction of apoptosis in human PC3 cells assessed as late apoptotic cells at 2 uM by annexin V/PI staining (reference value: 9.8%); type: functional
PC-3 [13] = assay: Induction of apoptosis in human PC3 cells assessed as early apoptotic cells at 4 uM by annexin V/PI staining (reference value: 5.6%); type: functional
[14] = target: 3-phosphoinositide-dependent protein kinase 1 (Homo sapiens) (UniProt O15530); assay: Inhibition of PDK1 at 5 uM assessed as remaining activity

RAC-alpha serine/threonine-protein kinase (Homo sapiens), sequence (P31749 whole entry): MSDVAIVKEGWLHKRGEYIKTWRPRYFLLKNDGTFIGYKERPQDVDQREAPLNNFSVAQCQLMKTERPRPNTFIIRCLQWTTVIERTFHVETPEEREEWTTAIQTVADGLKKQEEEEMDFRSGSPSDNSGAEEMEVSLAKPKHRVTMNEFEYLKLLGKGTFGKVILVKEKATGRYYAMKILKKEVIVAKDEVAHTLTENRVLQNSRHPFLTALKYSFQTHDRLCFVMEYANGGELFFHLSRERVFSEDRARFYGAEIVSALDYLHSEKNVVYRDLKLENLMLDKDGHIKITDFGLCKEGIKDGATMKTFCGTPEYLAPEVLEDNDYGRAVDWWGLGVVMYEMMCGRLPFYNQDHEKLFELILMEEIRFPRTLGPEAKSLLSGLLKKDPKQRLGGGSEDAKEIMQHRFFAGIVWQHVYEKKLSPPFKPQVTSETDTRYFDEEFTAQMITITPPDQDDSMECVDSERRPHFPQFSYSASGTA
Epidermal growth factor receptor (Homo sapiens), sequence (P00533 whole entry): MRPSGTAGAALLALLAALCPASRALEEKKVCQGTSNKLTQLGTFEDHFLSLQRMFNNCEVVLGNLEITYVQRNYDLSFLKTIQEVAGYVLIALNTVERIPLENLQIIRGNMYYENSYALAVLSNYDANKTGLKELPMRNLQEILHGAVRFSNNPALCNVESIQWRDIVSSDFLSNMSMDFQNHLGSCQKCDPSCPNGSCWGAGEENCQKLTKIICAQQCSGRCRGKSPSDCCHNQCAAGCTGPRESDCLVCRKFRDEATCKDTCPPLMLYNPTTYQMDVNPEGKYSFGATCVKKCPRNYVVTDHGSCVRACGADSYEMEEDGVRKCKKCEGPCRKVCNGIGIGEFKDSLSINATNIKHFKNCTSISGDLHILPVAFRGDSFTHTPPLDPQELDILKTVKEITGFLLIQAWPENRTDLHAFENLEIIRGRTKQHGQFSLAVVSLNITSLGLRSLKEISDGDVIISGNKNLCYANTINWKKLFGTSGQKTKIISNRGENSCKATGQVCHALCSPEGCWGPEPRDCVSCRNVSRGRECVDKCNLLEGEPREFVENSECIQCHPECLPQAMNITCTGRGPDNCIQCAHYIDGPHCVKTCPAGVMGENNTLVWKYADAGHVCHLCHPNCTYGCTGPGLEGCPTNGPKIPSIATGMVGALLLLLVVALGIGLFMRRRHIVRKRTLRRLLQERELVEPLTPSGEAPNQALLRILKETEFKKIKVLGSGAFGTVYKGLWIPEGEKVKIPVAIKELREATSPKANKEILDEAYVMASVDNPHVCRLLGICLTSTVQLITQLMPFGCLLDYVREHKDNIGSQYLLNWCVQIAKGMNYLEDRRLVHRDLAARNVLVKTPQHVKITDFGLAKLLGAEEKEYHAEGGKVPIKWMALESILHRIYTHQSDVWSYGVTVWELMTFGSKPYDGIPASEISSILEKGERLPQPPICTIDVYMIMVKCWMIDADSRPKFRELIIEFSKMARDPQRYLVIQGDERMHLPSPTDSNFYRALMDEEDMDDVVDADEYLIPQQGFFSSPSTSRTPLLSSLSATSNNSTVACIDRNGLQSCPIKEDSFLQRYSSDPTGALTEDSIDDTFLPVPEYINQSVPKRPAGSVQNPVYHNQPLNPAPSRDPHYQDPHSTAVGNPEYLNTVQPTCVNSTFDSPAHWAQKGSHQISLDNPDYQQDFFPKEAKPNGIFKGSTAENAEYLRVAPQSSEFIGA
Rapamycin-insensitive companion of mTOR (Homo sapiens), sequence (Q6R327 whole entry): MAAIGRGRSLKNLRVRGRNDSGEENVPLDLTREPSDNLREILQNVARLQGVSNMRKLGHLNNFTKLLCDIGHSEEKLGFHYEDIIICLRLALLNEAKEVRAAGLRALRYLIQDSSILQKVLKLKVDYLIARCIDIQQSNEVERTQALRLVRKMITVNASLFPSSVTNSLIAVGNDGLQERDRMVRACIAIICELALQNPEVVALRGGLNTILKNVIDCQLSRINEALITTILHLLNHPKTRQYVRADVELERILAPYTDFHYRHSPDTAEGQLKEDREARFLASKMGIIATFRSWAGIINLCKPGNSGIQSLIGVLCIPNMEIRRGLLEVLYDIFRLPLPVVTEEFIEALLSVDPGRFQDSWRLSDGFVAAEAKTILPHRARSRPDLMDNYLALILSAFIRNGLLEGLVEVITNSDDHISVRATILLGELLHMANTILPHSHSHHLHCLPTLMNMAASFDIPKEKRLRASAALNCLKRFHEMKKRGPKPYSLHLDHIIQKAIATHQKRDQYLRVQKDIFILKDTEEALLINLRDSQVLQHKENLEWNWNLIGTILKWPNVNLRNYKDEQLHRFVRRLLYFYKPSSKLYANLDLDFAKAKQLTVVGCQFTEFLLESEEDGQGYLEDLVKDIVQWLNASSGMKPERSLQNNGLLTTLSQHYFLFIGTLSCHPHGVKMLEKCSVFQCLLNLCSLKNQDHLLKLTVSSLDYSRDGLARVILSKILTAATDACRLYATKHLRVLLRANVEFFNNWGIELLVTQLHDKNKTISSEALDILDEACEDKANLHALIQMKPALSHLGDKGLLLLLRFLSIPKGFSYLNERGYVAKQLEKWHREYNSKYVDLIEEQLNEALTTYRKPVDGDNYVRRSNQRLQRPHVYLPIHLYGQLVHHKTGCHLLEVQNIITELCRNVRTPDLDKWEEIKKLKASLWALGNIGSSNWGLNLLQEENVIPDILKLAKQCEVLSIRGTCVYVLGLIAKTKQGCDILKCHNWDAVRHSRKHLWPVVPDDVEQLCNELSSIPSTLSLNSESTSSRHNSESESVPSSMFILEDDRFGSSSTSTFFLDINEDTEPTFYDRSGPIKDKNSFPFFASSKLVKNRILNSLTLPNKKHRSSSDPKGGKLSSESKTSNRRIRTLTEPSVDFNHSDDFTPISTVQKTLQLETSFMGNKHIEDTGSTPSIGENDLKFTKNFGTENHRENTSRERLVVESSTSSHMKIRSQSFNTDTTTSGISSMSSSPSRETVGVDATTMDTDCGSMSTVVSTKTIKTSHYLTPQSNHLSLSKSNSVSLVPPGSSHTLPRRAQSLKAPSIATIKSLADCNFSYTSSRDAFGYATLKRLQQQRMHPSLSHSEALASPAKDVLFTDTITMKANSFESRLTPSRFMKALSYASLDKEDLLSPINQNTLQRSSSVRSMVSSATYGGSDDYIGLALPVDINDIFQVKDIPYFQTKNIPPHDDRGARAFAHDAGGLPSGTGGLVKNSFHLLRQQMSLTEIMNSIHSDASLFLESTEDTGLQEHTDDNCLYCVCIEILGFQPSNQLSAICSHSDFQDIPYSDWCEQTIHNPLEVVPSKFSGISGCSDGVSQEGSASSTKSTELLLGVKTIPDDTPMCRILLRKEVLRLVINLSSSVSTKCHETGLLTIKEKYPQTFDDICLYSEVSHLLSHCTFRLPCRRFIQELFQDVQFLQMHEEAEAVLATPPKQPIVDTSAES

IC50 (LNCaP): 1.6 µM
IC50 (PC-3 [1]): 2 µM
IC50 (MDA-MB-231): 1 µM
inhibition [3]: inactive
inhibition [4]: Dose-dependent effect
IC50 (Scaffold protein ILK): 0.6 µM
Activity [9]: 103%
Activity [10]: 88%
inhibition [11]: inactive
Activity [14]: 94%
SMILES: CNC(=O)CCc1cc(-c2ccc(-c3ccc(C(F)(F)F)cc3)cc2)n(-c2ccc(N3CCNCC3)cc2)n1
inhibition (INH) (PrEC): Not Active
inhibition [2]: Dose-dependent effect
Activity (PC-3 [5]): inactive
Activity (SK-BR-3 [6]): Dose-dependent effect
Activity (SK-BR-3 [7]): Dose-dependent effect
Activity (SK-BR-3 [8]): inactive
Activity (Mus musculus): Active
Activity (PC-3 [12]): 11.6%
Activity (PC-3 [13]): 25.2%
